Published values gathered from unrelated publications.
Protocols differ between the studies behind these lines.

With `COc1ccc2c3c1O[C@H]1C[C@@H](OC(=O)c4ccccc4)C=C[C@@]31CCN(C)C2` the Tmax was 4.8 min (rat, brain; intravenous, 5 mg/kg).
The Tmax of `CN(C)C(=O)Oc1cc(OC(=O)N(C)C)cc(-c2cc3ccc(O)cc3o2)c1` is reported as 94.8 min (male rat, plasma; oral, 5 mg/kg).
With `Cl.Cl.O=C(CCN1CCCCC1)c1ccc(-c2ccc(C(=O)CCN3CCCCC3)cc2)cc1` the Tmax was 1.8 min (Sprague-Dawley rat, plasma; intravenous, 5 mg/kg).
For `O=C(Nc1cccnn1)N1CCN([C@@H]2CCOc3cc(C(F)(F)F)ccc32)CC1`, the Tmax was 40.2 min (male Sprague-Dawley rat, plasma; oral, 1 mg/kg).
With `CCCCCCCC(=O)N[C@@H](CCCCN)C(=O)N[C@@H](CCCCN)C(=O)N[C@@H](C)C(=O)N[C@@H](CC(C)C)C(=O)N[C@@H](CCCCN)C(=O)N[C@@H](CC(C)C)C(=O)N[C@@H](C)C(=O)N[C@@H](CCCCN)C(=O)N[C@@H](CCCCN)C(=O)N1CCC[C@H]1C(=O)N[C@@H](CC(C)C)C(=O)N[C@@H](CCCCN)C(=O)N[C@@H](CC(C)C)C(=O)N[C@@H](CC(C)C)C(=O)N[C@@H](CCCCN)C(N)=O` the Tmax was 40.2 min (male Sprague-Dawley rat, blood; intravenous, 3 mg/kg, infusion).
With `COC(=O)C(NC(=O)c1cn(CCCCCF)c2ccccc12)C(C)(C)C` (centres unmarked) the Tmax was 42.5 min (male Sprague-Dawley rat, plasma; subcutaneous, 50 µg/kg).
`CC(C)(C)[C@H](NC(=O)[C@H](CCONC(=N)N)NC(=O)Cc1ccc(CNC(=N)N)cc1)C(=O)N[C@@H](CCONC(=N)N)C(=O)NCc1ccc(C(=N)N)cc1` has a Tmax of 30 min (male Sprague-Dawley rat, plasma; intraperitoneal, 2.5 mg/kg).
`Cc1ncc(C)n2nc(/C=C/c3nc(N4CCCC4)cc(N4CCOCC4)n3)nc12` gave a Tmax of 162 min (male Sprague-Dawley rat, plasma; oral, 0.3 mg/kg).
